# In paper PMC7744997 (Clinical Infectious Diseases: An Official Publication of …, 2020):
# Like-named read-outs stand apart in the source and are kept apart here.
# Assay type: in vivo, human
# Procedure, shortened: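 Population PK model built in adults and scaled to paediatrics, fitted to sparse heel- or finger-prick capillary samples. Weight-based oral doses were given once daily for 7 days in three age cohorts (≥6–≤24, 3–<6, >1–<3 months). Doses were escalated after data review committee assessment of PK and safety. AUC24h, Cmin and Cmax were estimated at day 1 and day 7, as mean with CV%.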
# [1] = cohort 1a (≥6 to ≤24 mo), 2 mg/kg QD oral, n=4, Day 1
# [2] = cohort 1a (≥6 to ≤24 mo), 2 mg/kg QD oral, n=4, Day 7
# [3] = cohort 1b (≥6 to ≤24 mo), 6 mg/kg QD oral, n=4, Day 1
# [4] = cohort 1b (≥6 to ≤24 mo), 6 mg/kg QD oral, n=4, Day 7
# [5] = cohort 1c (≥6 to ≤24 mo), 8 mg/kg QD oral, n=4, Day 1
# [6] = cohort 1c (≥6 to ≤24 mo), 8 mg/kg QD oral, n=4, Day 7
# [7] = cohort 2a (≥3 to <6 mo), 1.5 mg/kg QD oral, n=4, Day 1
# [8] = cohort 2a (≥3 to <6 mo), 1.5 mg/kg QD oral, n=4, Day 7
# [9] = cohort 2b (≥3 to <6 mo), 4.5 mg/kg QD oral, n=4, Day 1
# [10] = cohort 2b (≥3 to <6 mo), 4.5 mg/kg QD oral, n=4, Day 7
# [11] = cohort 2c (≥3 to <6 mo), 6 mg/kg QD oral, n=1, Day 1
# [12] = cohort 2c (≥3 to <6 mo), 6 mg/kg QD oral, n=1, Day 7
# [13] = cohort 3a (>1 to <3 mo), 1 mg/kg QD oral, n=4, Day 1
# [14] = cohort 3a (>1 to <3 mo), 1 mg/kg QD oral, n=4, Day 7
# [15] = cohort 3b (>1 to <3 mo), 3 mg/kg QD oral, n=4, Day 1
# [16] = cohort 3b (>1 to <3 mo), 3 mg/kg QD oral, n=4, Day 7
# [17] = cohort 3c (>1 to <3 mo), 5 mg/kg QD oral, n=4, Day 1
# [18] = cohort 3c (>1 to <3 mo), 5 mg/kg QD oral, n=4, Day 7
# [19] = cohort 1d (≥6 to ≤24 mo), 9 mg/kg QD oral, n=4, Day 1
# [20] = cohort 1d (≥6 to ≤24 mo), 9 mg/kg QD oral, n=4, Day 7
smiles,measurement,setting,value
CS(=O)(=O)CCCn1c(Cn2c(=O)n(CC(F)(F)F)c3ccncc32)cc2cc(Cl)ccc21 [JNJ-53718678],Mean AUC24h (CV%),[1],6047.2 (17.5) ng × h/mL
same,Mean Cmax (CV%),[1],546.8 (35.7) ng/mL
same,Mean Cmin (CV%),[1],81.4 (58.8) ng/mL
same,Mean AUC24h (CV%),[2],7738.8 (27.4) ng × h/mL
same,Mean Cmax (CV%),[2],721.3 (31.2) ng/mL
same,Mean Cmin (CV%),[2],114.0 (77.7) ng/mL
same,Mean Cmax (CV%),[3],1960.5 (58.1) ng/mL
same,Mean Cmin (CV%),[3],155.5 (89.3) ng/mL
same,Mean Cmax (CV%),[4],3304.2 (12.3) ng/mL
same,Mean Cmin (CV%),[4],225.7 (66.5) ng/mL
same,Mean Cmax (CV%),[5],3346.9 (13.0) ng/mL
same,Mean Cmin (CV%),[5],244.1 (90.4) ng/mL
same,Mean Cmax (CV%),[6],4298.8 (11.2) ng/mL
same,Mean Cmin (CV%),[6],323.9 (95.7) ng/mL
same,Target exposures,"cohort 1c, ≥6–≤24 months, 8 mg/kg QD, AUC24h similar to adults",Cmin and Cmax target exposures were not reached
same,Mean AUC24h (CV%),[7],6658.4 (25.6) ng × h/mL
same,Mean Cmax (CV%),[7],727.5 (68.7) ng/mL
same,Mean Cmin (CV%),[7],88.3 (39.2) ng/mL
same,Mean AUC24h (CV%),[8],8620.9 (17.3) ng × h/mL
same,Mean Cmax (CV%),[8],938.0 (53.3) ng/mL
same,Mean Cmin (CV%),[8],124.0 (49.1) ng/mL
same,Mean Cmax (CV%),[9],2533.2 (25.0) ng/mL
same,Mean Cmin (CV%),[9],319.8 (16.9) ng/mL
same,Mean Cmax (CV%),[10],3021.8 (41.2) ng/mL
same,Mean Cmin (CV%),[10],363.0 (18.9) ng/mL
same,Mean Cmax (CV%),[11],2556.8 (…) ng/mL
same,Mean Cmin (CV%),[11],428.6 (…) ng/mL
same,Mean Cmax (CV%),[12],3131.0 (…) ng/mL
same,Mean Cmin (CV%),[12],517.3 (…) ng/mL
same,Mean AUC24h (CV%),"cohort 2c (≥3 to <6 mo), 6 mg/kg QD oral, n=1, Day 7, listed as JNJ-8678, 6 mg/kg",34 980 ng × h/mL
same,Mean AUC24h (CV%),[13],4495.6 (4.8) ng × h/mL
same,Mean Cmax (CV%),[13],374.2 (18.5) ng/mL
same,Mean Cmin (CV%),[13],72.6 (41.1) ng/mL
same,Mean AUC24h (CV%),[14],5827.0 (12.3) ng × h/mL
same,Mean Cmax (CV%),[14],498.0 (13.2) ng/mL
same,Mean Cmin (CV%),[14],100.9 (46.3) ng/mL
same,Mean Cmax (CV%),[15],958.2 (15.2) ng/mL
same,Mean Cmin (CV%),[15],342.9 (14.3) ng/mL
same,Mean Cmax (CV%),[16],1671.2 (14.6) ng/mL
same,Mean Cmin (CV%),[16],650.2 (15.5) ng/mL
same,Mean Cmax (CV%),[17],1866.6 (51.7) ng/mL
same,Mean Cmin (CV%),[17],458.7 (54.9) ng/mL
same,Mean Cmax (CV%),[18],3001.8 (25.1) ng/mL
same,Mean Cmin (CV%),[18],929.0 (62.1) ng/mL
same,Mean AUC24h (CV%),"cohort 3c (>1 to <3 mo), 5 mg/kg QD oral, n=4, Day 7, listed as JNJ-8678, 5 mg/kg",39 627 ng × h/mL
same,Mean Cmax (CV%),[19],2371.8 (70.8) ng/mL
same,Mean Cmin (CV%),[19],333.2 (62.3) ng/mL
same,Mean Cmax (CV%),[20],3389.4 (52.9) ng/mL
same,Mean Cmin (CV%),[20],615.9 (75.2) ng/mL
same,Mean AUC24h (CV%),"cohort 1d (≥6 to ≤24 mo), 9 mg/kg QD oral, n=4, Day 7, listed as JNJ-8678, 9 mg/kg",35 840 ng × h/mL
